Data reported in ChEMBL document CHEMBL3779808, “Design, synthesis and biological evaluation of 5-amino-4-(1H-benzoimidazol-2-yl)-phenyl-1,2-dihydro-pyrrol-3-ones as inhibitors of protein kinase FGFR1” (Bioorg Med Chem, 2016).

Legend:
[1] = molecular target: T1, Fibroblast growth factor receptor 1 (Homo sapiens, UniProt P11362); assay: Inhibition of N-terminal GST-tagged recombinant human FGFR1 (456 to 765 residues) expressed in baculovirus infected insect Sf21 cells after 25 mins using KKKSPGEYVNIEFG peptide substrate by scintillation counting analysis
Target sequence in this assay (P11362 whole entry, the tested form may be a part): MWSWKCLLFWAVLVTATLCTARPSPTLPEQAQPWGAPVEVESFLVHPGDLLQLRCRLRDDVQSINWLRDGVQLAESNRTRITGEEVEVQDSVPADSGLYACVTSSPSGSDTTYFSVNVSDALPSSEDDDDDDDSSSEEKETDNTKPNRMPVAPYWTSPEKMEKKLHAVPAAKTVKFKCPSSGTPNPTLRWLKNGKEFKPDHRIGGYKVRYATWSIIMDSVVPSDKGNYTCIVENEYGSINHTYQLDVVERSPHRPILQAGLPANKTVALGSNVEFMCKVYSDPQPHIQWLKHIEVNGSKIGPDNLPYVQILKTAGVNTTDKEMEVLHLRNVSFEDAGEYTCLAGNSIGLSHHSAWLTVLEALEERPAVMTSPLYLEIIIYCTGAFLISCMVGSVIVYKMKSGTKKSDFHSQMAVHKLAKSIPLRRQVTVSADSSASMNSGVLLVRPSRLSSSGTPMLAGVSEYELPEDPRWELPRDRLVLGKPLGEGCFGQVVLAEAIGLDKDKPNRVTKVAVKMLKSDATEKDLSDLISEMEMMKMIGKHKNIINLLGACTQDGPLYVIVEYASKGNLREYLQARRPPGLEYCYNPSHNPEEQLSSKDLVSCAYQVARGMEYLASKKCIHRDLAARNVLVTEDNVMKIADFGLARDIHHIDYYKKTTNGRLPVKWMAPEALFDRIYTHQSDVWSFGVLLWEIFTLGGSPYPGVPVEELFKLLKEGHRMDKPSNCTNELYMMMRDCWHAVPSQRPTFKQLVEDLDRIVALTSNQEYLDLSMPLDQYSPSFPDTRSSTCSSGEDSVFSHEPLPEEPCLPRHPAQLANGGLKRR

[2] = Cytotoxicity against human KG1 cells assessed as cell viability after 72 hrs by MTT assay; conditions: KG-1, 72 h
[3] = tested on: HEK293; assay: Cytotoxicity against HEK293 cells assessed as cell viability after 72 hrs by MTT assay; conditions: Homo sapiens, HEK293, 72 h
[4] = molecular target: T1, Fibroblast growth factor receptor 1; assay: Inhibition of N-terminal GST-tagged recombinant human FGFR1 (456 to 765 residues) expressed in baculovirus infected insect Sf21 cells assessed as residual activity at 10 uM
Outline: (§1)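 This is a seven-kinase selectivity panel run according to the enzyme supplier's (Millipore) protocols. The reaction mixture contained 100 µM ATP. Activity is reported as residual activity.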
Target sequence in this assay (P11362 22-822 limits assumed): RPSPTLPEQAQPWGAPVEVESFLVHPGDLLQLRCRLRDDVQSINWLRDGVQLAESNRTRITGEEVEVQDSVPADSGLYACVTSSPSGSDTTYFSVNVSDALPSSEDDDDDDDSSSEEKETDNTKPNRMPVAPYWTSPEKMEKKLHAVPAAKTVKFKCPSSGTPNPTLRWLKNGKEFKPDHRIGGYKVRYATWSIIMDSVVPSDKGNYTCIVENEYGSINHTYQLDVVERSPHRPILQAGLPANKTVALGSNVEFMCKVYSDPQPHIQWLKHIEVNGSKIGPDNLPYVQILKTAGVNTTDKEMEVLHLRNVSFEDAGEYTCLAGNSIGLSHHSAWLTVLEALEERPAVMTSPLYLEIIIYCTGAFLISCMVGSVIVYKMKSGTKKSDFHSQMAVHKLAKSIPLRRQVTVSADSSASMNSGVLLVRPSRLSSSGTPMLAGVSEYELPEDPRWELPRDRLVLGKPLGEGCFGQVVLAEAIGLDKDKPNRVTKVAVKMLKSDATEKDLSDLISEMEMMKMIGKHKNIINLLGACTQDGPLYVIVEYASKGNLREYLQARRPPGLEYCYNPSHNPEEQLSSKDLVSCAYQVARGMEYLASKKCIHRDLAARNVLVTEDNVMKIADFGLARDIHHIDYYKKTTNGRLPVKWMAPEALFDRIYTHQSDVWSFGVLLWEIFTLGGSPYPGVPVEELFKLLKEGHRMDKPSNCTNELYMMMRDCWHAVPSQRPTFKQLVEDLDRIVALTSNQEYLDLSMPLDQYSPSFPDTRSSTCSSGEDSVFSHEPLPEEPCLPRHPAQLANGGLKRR

[5] = molecular target: Angiopoietin-1 receptor (Homo sapiens) (UniProt Q02763); assay: Inhibition of N-terminal His6-tagged recombinant human Tie2 residues 771-end expressed in baculovirus infected insect Sf21 cells assessed as residual activity at 10 uM; outline: as §1
[6] = molecular target: Hepatocyte growth factor receptor (Homo sapiens) (UniProt P08581); assay: Inhibition of N-terminal His6-tagged recombinant human c-Met residues 974-end expressed in baculovirus infected insect Sf21 cells assessed as residual activity at 10 uM; outline: as §1
[7] = molecular target: T2, Aurora kinase A (Homo sapiens) (UniProt O14965); assay: Inhibition of N-terminal His6-tagged recombinant full length human Aurora A expressed in Sf21 cells assessed as residual activity at 10 uM; outline: as §1
T2 sequence (whole entry): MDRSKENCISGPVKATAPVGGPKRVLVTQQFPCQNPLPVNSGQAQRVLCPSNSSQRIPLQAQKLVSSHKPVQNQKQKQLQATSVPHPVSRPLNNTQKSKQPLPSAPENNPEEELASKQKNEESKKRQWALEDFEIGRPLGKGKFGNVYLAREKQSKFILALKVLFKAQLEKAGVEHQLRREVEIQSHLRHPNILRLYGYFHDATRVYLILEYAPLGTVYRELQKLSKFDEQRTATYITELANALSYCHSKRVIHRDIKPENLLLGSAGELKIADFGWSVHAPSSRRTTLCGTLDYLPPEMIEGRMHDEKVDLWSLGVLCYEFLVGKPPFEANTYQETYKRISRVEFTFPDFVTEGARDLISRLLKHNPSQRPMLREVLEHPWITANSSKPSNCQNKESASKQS

[8] = molecular target: Mitogen-activated protein kinase 10 (Homo sapiens) (UniProt P53779); assay: Inhibition of N-terminal His6 tagged recombinant full length human JNK3 expressed in Sf21 cells assessed as residual activity at 10 uM; outline: as §1
[9] = molecular target: Casein kinase 2 (Homo sapiens) (UniProt P67870+P68400+P19784+Q8NEV1); assay: Inhibition of recombinant full length human Casein Kinase 2 expressed in insect Sf21 cells assessed as residual activity at 10 uM; outline: as §1
[10] = molecular target: T3, Mitogen-activated protein kinase kinase kinase 5 (Homo sapiens) (UniProt Q99683); assay: Inhibition of N-terminal GST/C-terminal His6-tagged recombinant human ASK1 (649 to 946 amino acids) expressed in Escherichia coli assessed as residual activity at 10 uM; outline: as §1
T3 sequence (whole entry): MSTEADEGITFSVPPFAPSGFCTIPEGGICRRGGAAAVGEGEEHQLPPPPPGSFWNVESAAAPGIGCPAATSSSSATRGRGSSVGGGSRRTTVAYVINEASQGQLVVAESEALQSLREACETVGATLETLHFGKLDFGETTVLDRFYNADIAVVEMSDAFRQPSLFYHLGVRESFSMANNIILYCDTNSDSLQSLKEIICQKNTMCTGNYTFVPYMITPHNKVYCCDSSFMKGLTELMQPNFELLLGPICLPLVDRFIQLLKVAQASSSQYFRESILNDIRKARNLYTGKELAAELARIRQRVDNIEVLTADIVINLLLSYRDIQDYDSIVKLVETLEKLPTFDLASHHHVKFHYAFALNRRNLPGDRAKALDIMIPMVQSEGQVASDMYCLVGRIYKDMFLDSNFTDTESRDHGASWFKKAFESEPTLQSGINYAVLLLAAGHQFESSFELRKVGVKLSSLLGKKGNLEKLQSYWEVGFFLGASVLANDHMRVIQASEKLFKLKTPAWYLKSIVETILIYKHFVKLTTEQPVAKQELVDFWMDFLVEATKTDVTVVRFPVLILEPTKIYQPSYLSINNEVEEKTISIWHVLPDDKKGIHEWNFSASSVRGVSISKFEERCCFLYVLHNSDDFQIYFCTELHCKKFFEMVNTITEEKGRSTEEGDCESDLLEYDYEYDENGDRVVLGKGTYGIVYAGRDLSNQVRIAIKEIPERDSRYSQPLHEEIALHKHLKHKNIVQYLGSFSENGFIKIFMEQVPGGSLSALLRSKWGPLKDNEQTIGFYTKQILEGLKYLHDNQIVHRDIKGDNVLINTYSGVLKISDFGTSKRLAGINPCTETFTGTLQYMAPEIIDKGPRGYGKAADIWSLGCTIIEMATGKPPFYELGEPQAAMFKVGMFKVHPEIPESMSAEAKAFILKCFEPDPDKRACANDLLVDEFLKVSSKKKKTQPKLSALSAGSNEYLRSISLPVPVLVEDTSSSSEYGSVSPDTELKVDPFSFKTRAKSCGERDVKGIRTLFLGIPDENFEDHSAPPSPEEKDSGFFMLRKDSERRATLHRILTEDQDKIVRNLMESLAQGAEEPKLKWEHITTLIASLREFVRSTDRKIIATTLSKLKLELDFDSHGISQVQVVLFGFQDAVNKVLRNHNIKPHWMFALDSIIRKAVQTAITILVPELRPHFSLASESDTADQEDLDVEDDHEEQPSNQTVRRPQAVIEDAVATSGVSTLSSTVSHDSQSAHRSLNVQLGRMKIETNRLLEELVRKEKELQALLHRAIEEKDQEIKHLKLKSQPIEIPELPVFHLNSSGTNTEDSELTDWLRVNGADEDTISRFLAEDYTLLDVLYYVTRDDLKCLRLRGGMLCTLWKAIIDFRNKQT

Chain of Angiopoietin-1 receptor (Homo sapiens) (Q02763 whole entry, the tested form may be a part): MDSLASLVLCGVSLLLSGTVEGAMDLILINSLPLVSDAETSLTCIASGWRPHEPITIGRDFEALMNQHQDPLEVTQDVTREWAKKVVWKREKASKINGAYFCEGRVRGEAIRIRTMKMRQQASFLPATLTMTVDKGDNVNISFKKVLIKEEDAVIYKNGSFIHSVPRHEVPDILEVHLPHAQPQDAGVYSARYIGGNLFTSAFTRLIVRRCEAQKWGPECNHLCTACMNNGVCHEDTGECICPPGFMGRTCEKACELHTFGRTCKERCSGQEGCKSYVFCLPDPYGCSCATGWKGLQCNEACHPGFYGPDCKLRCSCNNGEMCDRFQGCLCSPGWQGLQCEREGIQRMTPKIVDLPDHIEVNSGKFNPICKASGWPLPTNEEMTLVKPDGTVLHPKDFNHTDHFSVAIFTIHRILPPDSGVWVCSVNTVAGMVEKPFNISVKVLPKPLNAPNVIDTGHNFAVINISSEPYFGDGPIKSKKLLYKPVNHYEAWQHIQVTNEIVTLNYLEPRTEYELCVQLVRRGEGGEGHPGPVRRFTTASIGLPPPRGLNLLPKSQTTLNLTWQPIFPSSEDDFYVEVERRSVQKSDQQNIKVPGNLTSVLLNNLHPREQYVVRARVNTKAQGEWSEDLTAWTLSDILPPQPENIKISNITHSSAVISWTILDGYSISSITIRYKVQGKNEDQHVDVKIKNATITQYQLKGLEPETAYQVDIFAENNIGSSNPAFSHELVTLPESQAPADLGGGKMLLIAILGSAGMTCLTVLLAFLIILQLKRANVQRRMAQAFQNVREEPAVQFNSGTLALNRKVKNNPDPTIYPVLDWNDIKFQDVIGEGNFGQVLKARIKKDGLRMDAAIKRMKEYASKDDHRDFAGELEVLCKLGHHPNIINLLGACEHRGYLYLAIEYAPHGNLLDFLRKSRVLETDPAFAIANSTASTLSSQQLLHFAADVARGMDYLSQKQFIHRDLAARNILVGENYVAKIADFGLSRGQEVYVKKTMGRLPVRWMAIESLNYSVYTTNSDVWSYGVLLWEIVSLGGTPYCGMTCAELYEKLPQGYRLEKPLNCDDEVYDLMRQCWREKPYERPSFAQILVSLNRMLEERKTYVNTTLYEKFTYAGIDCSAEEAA
Chain of Hepatocyte growth factor receptor (Homo sapiens) (P08581 whole entry, the tested form may be a part): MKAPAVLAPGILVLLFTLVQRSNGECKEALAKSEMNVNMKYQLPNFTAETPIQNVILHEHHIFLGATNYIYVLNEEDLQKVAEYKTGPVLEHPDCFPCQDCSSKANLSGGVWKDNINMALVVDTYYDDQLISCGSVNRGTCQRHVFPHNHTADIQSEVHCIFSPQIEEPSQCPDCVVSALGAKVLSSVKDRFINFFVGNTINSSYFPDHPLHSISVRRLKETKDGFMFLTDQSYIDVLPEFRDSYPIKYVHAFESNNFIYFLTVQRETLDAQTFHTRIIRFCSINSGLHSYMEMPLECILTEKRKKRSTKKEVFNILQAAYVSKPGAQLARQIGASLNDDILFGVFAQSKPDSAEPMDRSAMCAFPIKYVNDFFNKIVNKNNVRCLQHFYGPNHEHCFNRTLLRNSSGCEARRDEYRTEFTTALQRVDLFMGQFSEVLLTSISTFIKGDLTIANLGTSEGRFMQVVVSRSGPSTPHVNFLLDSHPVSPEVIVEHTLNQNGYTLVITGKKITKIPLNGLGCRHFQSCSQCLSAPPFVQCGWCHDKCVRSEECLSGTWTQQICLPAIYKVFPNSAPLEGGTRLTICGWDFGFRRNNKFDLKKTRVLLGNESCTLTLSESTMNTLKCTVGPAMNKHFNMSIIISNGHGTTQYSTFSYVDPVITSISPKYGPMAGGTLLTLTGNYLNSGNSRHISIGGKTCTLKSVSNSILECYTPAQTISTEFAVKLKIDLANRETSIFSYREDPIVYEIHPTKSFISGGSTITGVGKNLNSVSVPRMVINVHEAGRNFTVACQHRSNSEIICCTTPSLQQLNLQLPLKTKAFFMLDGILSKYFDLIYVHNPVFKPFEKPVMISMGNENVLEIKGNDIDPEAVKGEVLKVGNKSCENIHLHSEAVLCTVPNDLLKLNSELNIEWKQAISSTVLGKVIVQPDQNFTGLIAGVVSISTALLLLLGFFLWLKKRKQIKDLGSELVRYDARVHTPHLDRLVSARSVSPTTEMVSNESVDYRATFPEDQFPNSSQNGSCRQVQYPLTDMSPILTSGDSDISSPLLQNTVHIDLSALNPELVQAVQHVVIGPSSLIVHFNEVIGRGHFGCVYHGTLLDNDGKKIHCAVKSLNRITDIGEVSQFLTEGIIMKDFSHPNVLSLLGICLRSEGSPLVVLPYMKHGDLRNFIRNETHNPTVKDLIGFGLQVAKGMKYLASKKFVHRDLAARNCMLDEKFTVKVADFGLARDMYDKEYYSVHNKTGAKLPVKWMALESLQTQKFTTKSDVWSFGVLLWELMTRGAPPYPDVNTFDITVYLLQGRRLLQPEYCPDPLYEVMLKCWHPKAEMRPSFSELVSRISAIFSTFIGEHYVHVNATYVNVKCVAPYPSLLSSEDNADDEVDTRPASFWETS
Chain of Mitogen-activated protein kinase 10 (Homo sapiens) (P53779 whole entry): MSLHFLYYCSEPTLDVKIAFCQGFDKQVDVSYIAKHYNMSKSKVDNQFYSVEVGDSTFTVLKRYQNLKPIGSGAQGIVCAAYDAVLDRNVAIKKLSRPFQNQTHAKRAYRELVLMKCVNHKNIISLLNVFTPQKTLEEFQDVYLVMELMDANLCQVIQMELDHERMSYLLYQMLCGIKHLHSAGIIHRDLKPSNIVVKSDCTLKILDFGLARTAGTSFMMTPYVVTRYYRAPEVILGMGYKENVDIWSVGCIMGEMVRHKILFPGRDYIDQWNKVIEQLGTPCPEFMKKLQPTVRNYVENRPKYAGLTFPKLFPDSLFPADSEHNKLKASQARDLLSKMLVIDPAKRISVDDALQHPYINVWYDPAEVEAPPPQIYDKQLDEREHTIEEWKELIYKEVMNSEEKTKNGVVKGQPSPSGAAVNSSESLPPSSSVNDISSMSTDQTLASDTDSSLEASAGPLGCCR

Cc1ccc2nc(C3=C(N)N(c4cccc(O)c4)CC3=O)[nH]c2c1
IC50 [1]: 0.63 µM
IC50 [2]: 5.6 µM
IC50 [3]: > 50 µM
Activity [4]: 5%
Activity [5]: 92.7%
Activity [6]: 92.5%
Activity [7]: 75.8%
Activity [8]: 101%
Activity [9]: 77.3%
Activity [10]: 91.6%

NC1=C(c2nc3ccccc3[nH]2)C(=O)CN1c1cccc(O)c1
IC50 [1]: 0.32 µM
IC50 [2]: 9.3 µM
IC50 [3]: > 50 µM
Activity [4]: 2.1%
Activity [5]: 84.7%
Activity [6]: 128%
Activity [7]: 85.8%
Activity [8]: 118%
Activity [9]: 81.4%
Activity [10]: 95.7%

Cc1ccc(N2CC(=O)C(c3nc4ccccc4[nH]3)=C2N)cc1
IC50 [1]: > 30 µM

NC1=C(c2nc3ccccc3[nH]2)C(=O)CN1c1ccccc1F
IC50 [1]: > 30 µM

CCOc1ccccc1N1CC(=O)C(c2nc3ccccc3[nH]2)=C1N
IC50 [1]: > 30 µM

COc1ccc(N2CC(=O)C(c3nc4ccccc4[nH]3)=C2N)c(OC)c1
IC50 [1]: > 30 µM

NC1=C(c2nc3ccccc3[nH]2)C(=O)CN1c1ccccc1Cl
IC50 [1]: > 30 µM

COc1ccc(Cl)cc1N1CC(=O)C(c2nc3ccccc3[nH]2)=C1N
IC50 [2]: > 50 µM
IC50 [3]: > 50 µM

Cc1cccc(N2CC(=O)C(c3nc4ccccc4[nH]3)=C2N)c1
IC50 [1]: > 30 µM

NC1=C(c2nc3ccccc3[nH]2)C(=O)CN1c1ccccc1
IC50 [1]: > 30 µM

NC1=C(c2nc3ccccc3[nH]2)C(=O)CN1c1ccc(F)cc1
IC50 [1]: 27 µM
